Experimental findings from ChEMBL document CHEMBL1122696, “Synthesis and antiviral/antitumor activities of certain pyrazolo[3,4-d]pyrimidine-4(5H)-selone nucleosides and related compounds” (J Med Chem, 1984) are described below.

For one data set, the system named is Vaccinia virus. Put plainly: In vitro antiviral activity against Vaccinia virus. It counts as functional. The following applies: Orthopoxvirus vaccinia; read-out: ED50 (the source's name).
The subject of data set [1] is P388. Description: In vitro antitumor activity against P388 leukemia cells. In kind it is functional. The following applies: Mus musculus, read-out: ID50 (the source's name). Put shortly:
(§1)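 L1210 or P388 cells kept in RPMI-1640 with 10% heat-inactivated fetal calf serum, seeded at 5×10^4 cells/mL in tubes. Grown with compound at 4-5 log doses for 48 h at 37 °C. Growth read by Coulter cell count as % of untreated control tubes. ID50 = dose giving 50% growth inhibition.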

The test system of data set [2] is L1210. Put plainly: In vitro antitumor activity against L1210 leukemia cells. The following applies: Mus musculus, read-out: ID50 (the source's name). It counts as functional. The procedure, abridged: as §1
In the next data set the test system is Human alphaherpesvirus 2. Put plainly: In vitro antiviral activity against Herpes simplex type 2 virus. In kind it is functional. The following applies: read-out: ED50 (the source's name).
The test system of another data set is Human respirovirus 3. Put plainly: In vitro antiviral activity against parainfluenza type (para 3) virus. In kind it is functional. The following applies: read-out: ED50 (the source's name).
The nature of data set [3]: Toxic level of the compound. It counts as ADME. Put shortly:
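HeLa and Vero cells grown overnight to near confluency, then exposed to compound at 100 or 1000 μg/mL for 24-72 h in quadruplicate wells. Cells trypsinized, serially diluted and replated, then grown 3-5 days drug-free. Crystal violet-stained colonies counted. Survival expressed as relative plating efficiency versus untreated controls.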

For a further data set, the system named is Measles morbillivirus. Put plainly: In vitro antiviral activity against measles virus. In kind it is functional. The note with it: read-out: ED50 (the source's name).
Data set [4] is described as follows: Toxic level of the compound; None. It counts as ADME.
The test system of data set [5] is L1210. Description: In vitro antitumor activity against L1210 leukemia cells; b = Inactive at 10e-4 M. In kind it is functional, cell-based. The note with it: Mus musculus. Put shortly:
(§2)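 L1210 and P388 cells kept in RPMI-1640 with 10% heat-inactivated fetal calf serum. Seeded in tubes at 5×10^4 cells/mL and grown 48 h at 37 °C with compound at 4-5 log doses. Growth counted by Coulter counter and expressed as % of untreated control tubes. ID50 is the dose giving 50% growth inhibition.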

In data set [6] the test system is P388. Put plainly: In vitro antitumor activity against P388 leukemia cells; b = Inactive at 10e-4 M. The note with it: Mus musculus. In kind it is functional, cell-based. Put shortly: as §2

Active and inactive are the calls of the source. No cut-off for these calls is given here.

`OC[C@H]1OC(n2ncc3c([SeH])ncnc32)[C@H](O)[C@@H]1O` (stereo partly drawn): the EC50 with Vaccinia virus was 9.6 µM; in the data set with Human alphaherpesvirus 2, 5 µM; with Human respirovirus 3 it was over 5000 µM; with Measles morbillivirus it was 1.2 µM. The IC50 was 2.7 µM with P388 [1] and 2.5 µM with L1210 [2]. This molecule registered a Toxic level in [3] of 160 µM.
Take `OC[C@H]1OC(n2ncc3c(S)ncnc32)[C@H](O)[C@@H]1O` (stereo partly drawn): the values for the EC50 in the data set with Human alphaherpesvirus 2, with Human respirovirus 3 and in the data set with Measles morbillivirus were 160 µM, over 5000 µM and 12 µM, respectively. Further, the Toxic level entry in [4] was “Not Active”. In addition, the ID50 entry in the data set with L1210 [5] and in the data set with P388 [6] was “Inactive at 10^-4M” each time.
`OC[C@H]1OC(n2nc(Br)c3c([SeH])ncnc32)[C@H](O)[C@@H]1O` (stereo partly drawn): the EC50 is 5 µM in the data set with Vaccinia virus, 9 µM in the data set on Human alphaherpesvirus 2, over 5000 µM in the data set with Human respirovirus 3 and 1.3 µM in the data set on Measles morbillivirus. Also, the IC50 in the data set on P388 [1] was 2.3 µM; in the data set with L1210 [2], 2.7 µM. In addition, in data set [3], the Toxic level was 50 µM.
Turning to `Cc1nc2c(cnn2C2O[C@H](CO)[C@@H](O)[C@H]2O)c(=O)[nH]1` (stereo partly drawn), the EC50 with Vaccinia virus was 1600 µM; in the data set on Human alphaherpesvirus 2, 50 µM; in the data set on Human respirovirus 3 it was over 5000 µM; with Measles morbillivirus, 12 µM. Further, the Toxic level in data set [3] turned out to be 5000 µM. The ID50 result with L1210 [5] and in the data set on P388 [6] was “Inactive at 10^-4M” throughout.
On to `Cc1nc(S)c2cnn(C3O[C@H](CO)[C@@H](O)[C@H]3O)c2n1` (stereo partly drawn), for which the EC50 in the data set on Vaccinia virus is 1200 µM; with Human alphaherpesvirus 2, 320 µM; with Human respirovirus 3, over 5000 µM; with Measles morbillivirus it was 0.0014 µM. This molecule registered a Toxic level in data set [3] of 5000 µM. The ID50 entry in the data set on L1210 [5] and with P388 [6] was “Inactive at 10^-4M” throughout.
Turning to `Cc1nc([SeH])c2cnn(C3O[C@H](CO)[C@@H](O)[C@H]3O)c2n1` (stereo partly drawn), the EC50 is 16 µM in the data set on Vaccinia virus, 5 µM with Human alphaherpesvirus 2, 13 µM with Human respirovirus 3 and 1.3 µM in the data set with Measles morbillivirus. In addition, the IC50 with P388 [1] and with L1210 [2] was 3.1 µM in each case. The molecule further displayed a Toxic level in [3] of 500 µM.
In the case of `Cc1nc(N)c2cnn(C3O[C@H](CO)[C@@H](O)[C@H]3O)c2n1` (stereo partly drawn), the EC50 in the data set on Vaccinia virus was 5000 µM; with Human alphaherpesvirus 2, 35 µM; in the data set on Human respirovirus 3, over 5000 µM; in the data set with Measles morbillivirus it was 12 µM. The Toxic level entry in data set [4] is on record as “Not Active”. Besides, the ID50 result in the data set with L1210 [5] and in the data set on P388 [6] was “Inactive at 10^-4M” throughout.
